Assay results reported in ChEMBL document CHEMBL1135573, “New stereocontrolled synthesis and biological evaluation of 5-(1'-hydroxyalkyl)-3-methylidenetetrahydro-2-furanones as potential cytotoxic agents” (J Med Chem, 2002).

Experiments:
L1210 = assay: Compound was evaluated for in vitro cytotoxic activity against mouse L-1210 leukemia cell line; type: functional, cell-based
HL-60 = assay: Compound was evaluated for in vitro cytotoxic activity against human HL-60 leukemia cell line; type: functional, cell-based
[1] = Partition coefficient (logP); type: physicochemical; details: octanol/water
Summary of the method: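 log P (1-octanol/water) computed with a standard software package. For one analogue it was also measured by a spectrophotometric method.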

| Molecule | IC50 (L1210; Mus musculus, L1210) [µM] | IC50 (HL-60; Homo sapiens, HL-60) [µM] | logP [1] | IC50 (L1210; l1210) [µM] | IC50 (HL-60; hl-60) [µM] |
| --- | --- | --- | --- | --- | --- |
| C=C1C[C@H]([C@@H](O)c2ccccc2)OC1=O | 7.5 | 41.2 | – | – | – |
| C=C1C[C@H]([C@H](C)O)OC1=O | 17.3 | 46.8 | – | – | – |
| C=C1C[C@](C)(CO)OC1=O | 26.7 | 51.3 | 0.44 | – | – |
| C=C1C[C@H]([C@@H](C)O)OC1=O | 19.3 | 47.3 | 0.55 | – | – |
| C=C1C[C@H]([C@H](O)CCC)OC1=O | 18.5 | 51.9 | 1.59 | – | – |
| CARBOPLATIN | – | – | – | 9.7 | 2.9 |
| C=C1C[C@H]([C@@H](O)CCC)OC1=O | 16.9 | 52.6 | – | – | – |
| C=C1C[C@H]([C@H](O)c2ccccc2)OC1=O | 6.9 | 36.4 | 1.8 | 8 | – |
